Laboratory results reported in ChEMBL document CHEMBL5335790, “Design, synthesis and biological evaluation of novel 2,4-thiazolidinedione derivatives able to target the human BAG3 protein” (Eur J Med Chem, 2023).
Activity calls are given as the source filed them. The calls are words filed in the database; no cut-off is given here.

Tests used:
A549 = assay: Antiproliferative activity against human A549 cells assessed as cell growth inhibition incubated for 72 hrs by resazurin dye based analysis; type: functional
Summary of the method: (§1)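 Cells seeded at 2000/well, treated 24 h later with compounds in a 6-point 2-fold dose series, duplicate wells, two independent experiments. After 72 h, resazurin was added at 44 µM final for 3 h at 37 °C and fluorescence was read at 590 nm. Viability was normalized to 1 µM bortezomib (positive) and 0.5% DMSO (negative) controls. GI50 is the mean ± SEM of dose-response curves.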

HD-MB03 = assay: Antiproliferative activity against human HD-MB03 cells assessed as cell growth inhibition incubated for 72 hrs by resazurin dye based analysis; type: functional; summary of the method: as §1
[1] = Cytotoxicity against resting human PBMC cells assessed as cell growth inhibition incubated for 72 hrs by MTT assay; type: toxicity, cell-based
[2] = target: T1, BAG family molecular chaperone regulator 3 (Homo sapiens, UniProt O95817); assay: Binding affinity to CM4 sensorchip immobilized glycosylated C-terminal His tagged human BAG3 transfected in HEK293T cells assessed as dissociation constant by SPR analysis
T1 sequence (O95817 whole entry): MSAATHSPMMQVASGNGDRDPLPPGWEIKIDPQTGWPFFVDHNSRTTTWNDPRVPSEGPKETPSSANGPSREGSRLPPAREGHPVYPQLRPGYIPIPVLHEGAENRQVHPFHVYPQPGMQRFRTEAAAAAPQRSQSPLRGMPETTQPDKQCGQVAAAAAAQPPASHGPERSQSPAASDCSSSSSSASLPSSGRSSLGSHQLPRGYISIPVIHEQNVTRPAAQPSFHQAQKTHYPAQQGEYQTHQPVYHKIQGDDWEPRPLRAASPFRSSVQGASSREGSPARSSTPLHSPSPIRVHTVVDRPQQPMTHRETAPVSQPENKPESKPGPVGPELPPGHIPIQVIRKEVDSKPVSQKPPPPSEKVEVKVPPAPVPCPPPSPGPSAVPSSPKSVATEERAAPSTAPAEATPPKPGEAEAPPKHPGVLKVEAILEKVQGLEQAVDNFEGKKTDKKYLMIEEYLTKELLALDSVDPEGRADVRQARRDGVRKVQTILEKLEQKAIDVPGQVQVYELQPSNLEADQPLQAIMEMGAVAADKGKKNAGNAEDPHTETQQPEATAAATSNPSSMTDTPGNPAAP
Summary of the method: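 SPR single-cycle kinetics on CM4-immobilized HEK-293T-expressed BAG3-His. Increasing compound concentrations in PBS with 5% DMSO and 0.05% P20 were injected at 30 µL/min without regeneration between injections, with blank subtraction. Kd from steady-state analysis, reported as mean ± SEM and compared by Student t-test.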

RS4-11 = assay: Antiproliferative activity against human RS4-11 cells assessed as cell growth inhibition incubated for 72 hrs by resazurin dye based analysis; type: functional; summary of the method: as §1
[3] = target: T1, BAG family molecular chaperone regulator 3; assay: Binding affinity to C-terminal His tagged human BAG3 transfected in HEK293T cells assessed as intermolecular nuclear overhauser effect mediated protein magnetization at 125 uM by waterLOGSY experiment; type: cell-based
Summary of the method: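 Ligand-observed NMR in 50 mM sodium phosphate pH 7.8, 150 mM NaCl, 0.04% NaN3, 1.3% DMSO-d6, 5% D2O. Compound at 125 µM with 5 µM BAG3-His (HEK-293T expressed, purified by IMAC and SEC), each also run without protein. WaterLOGSY used 240 scans, 1.5 s mixing and water inversion at 4.7 ppm. STD used 256 scans with protein saturation at 0.4 ppm.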

[4] = Cytotoxicity against PHA stimulated human PBMC cells assessed as cell growth inhibition incubated for 72 hrs by MTT assay; type: toxicity, cell-based
[5] = target: T1, BAG family molecular chaperone regulator 3; assay: Binding affinity to CM4 sensorchip immobilized C-terminal His tagged human BAG3 transfected in HEK293T cells at 50 uM by SPR analysis
Summary of the method: (§2)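 SPR screen on BAG3-His amine-coupled to a CM4 chip at 60 µg/mL in pH 2.8 acetate. Compound at 50 µM in PBS with 5% DMSO and 0.05% P20 was injected for 90 s at 30 µL/min, then washed. Chip regenerated with 10 mM glycine pH 3. Bound RU read at equilibrium against a void flow cell; 3–10 repeats, mean ± SEM.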

[6] = target: T1, BAG family molecular chaperone regulator 3; assay: Binding affinity to CM4 sensorchip immobilized C-terminal His tagged human BAG3 transfected in HEK293T cells assessed as binding capacity at 50 uM by SPR analysis; summary of the method: as §2

| SMILES | GI50 (A549) [µM] | GI50 (HD-MB03) [µM] | GI50 at 72 h [1] [µM] | Kd [2] [µM] | GI50 (RS4-11) [µM] | Activity [3] | GI50 at 72 h [4] [µM] | Activity [5] | Activity [6] [RU] |
| --- | --- | --- | --- | --- | --- | --- | --- | --- | --- |
| CCOC(=O)CN1C(=O)S/C(=C\c2ccc(O)c(O)c2)C1=O | 42.5 | 14.8 | > 100 | 233 | 6.4 | Active | > 100 | – | – |
| CCOC(=O)CN1C(=O)SC(Cc2ccc(O)c(O)c2)C1=O (stereo unspecified) | > 100 | 49 | – | – | 27.6 | – | – | inactive | – |
| O=C(CN1C(=O)S/C(=C\c2ccc(O)c(O)c2)C1=O)N1CCOCC1 | 49.4 | 33.1 | – | 152 | 24.8 | – | – | – | > 5 |
| CCOC(=O)CN1C(=O)S/C(=C\c2cccc(O)c2)C1=O | > 100 | 40.7 | – | – | 55 | – | – | inactive | – |
| CCOC(=O)C(C)N1C(=O)S/C(=C\c2ccc3[nH]ncc3c2)C1=O (racemic) | 68 | 28.3 | – | – | 50.5 | – | – | – | < 5 |
| CCOC(=O)C(CC)N1C(=O)S/C(=C\c2ccc(O)c(O)c2)C1=O (racemic) | 29.3 | 11.7 | – | – | 5.13 | – | – | – | > 5 |
| CCOC(=O)C(C)N1C(=O)S/C(=C\c2ccc(F)c(O)c2)C1=O (racemic) | > 100 | > 100 | – | – | > 100 | – | – | inactive | – |
| CCOC(=O)C(C)N1C(=O)S/C(=C\c2ccc(O)c(O)c2)C1=O (racemic) | 32.5 | 25.3 | – | 286 | 5.1 | – | – | – | > 5 |
| O=C1OCCC1N1C(=O)S/C(=C\c2ccc(O)c(O)c2)C1=O (stereo unspecified) | 50.2 | 20.7 | – | – | 18.1 | – | – | – | < 5 |
| CCOC(=O)Cc1csc(Oc2ccc(O)cc2)n1 | > 100 | > 100 | – | – | > 100 | – | – | – | < 5 |
| CS(=O)(=O)Nc1ccc(/C=C2\SC(=O)N(CC(=O)N3CCOCC3)C2=O)cc1 | 47.7 | 47.4 | – | – | 12.4 | – | – | inactive | – |
| CCOC(=O)CN1C(=O)S/C(=C\c2ccc(OC)c(OC)c2)C1=O | > 100 | 45 | – | – | > 100 | – | – | inactive | – |
| CCOC(=O)CN1C(=O)S/C(=C\c2ccc(O)cc2)C1=O | > 100 | 29.5 | – | – | > 100 | – | – | inactive | – |
| CCOCCN1C(=O)S/C(=C\c2ccc(O)c(O)c2)C1=O | 34.3 | 17.8 | – | – | 6.1 | – | – | inactive | – |
| CCOC(=O)CN1C(=O)S/C(=C\c2ccc(F)cc2)C1=O | > 100 | 34.7 | – | – | > 100 | – | – | inactive | – |
| O=C(CN1C(=O)S/C(=C\c2ccc(O)c(O)c2)C1=O)OCc1ccccc1 | – | – | – | – | – | – | – | inactive | – |
| CC(C(=O)N1CCOCC1)N1C(=O)S/C(=C\c2ccc(O)c(O)c2)C1=O (racemic) | 47.9 | 48.7 | – | – | 14.1 | – | – | inactive | – |
| CCNC(=O)C(C)N1C(=O)S/C(=C\c2ccc(O)c(O)c2)C1=O (racemic) | 70.9 | 53.1 | – | – | 24.8 | – | – | inactive | – |
| CCOC(=O)C(C)N1C(=O)S/C(=C\c2ccc3c(c2)NC(=O)CO3)C1=O (racemic) | > 100 | 40.7 | – | – | 28.1 | – | – | inactive | – |
| CCOC(=O)C(C)N1C(=O)/C(=C/c2ccc(O)c(O)c2)N(C)C1=O (stereo unspecified) | 52.6 | 53.3 | – | – | 17.8 | – | – | inactive | – |
| CCOC(=O)CN1C(=O)S/C(=C\c2ccc(Cl)c(Cl)c2)C1=O | > 100 | > 100 | – | – | > 100 | – | – | inactive | – |
| CCOC(=O)CN1C(=O)S/C(=C\c2ccc(O)c(F)c2)C1=O | > 100 | 58.3 | – | – | > 100 | – | – | inactive | – |

| SMILES | GI50 (A549) [µM] | GI50 (HD-MB03) [µM] | GI50 at 72 h [1] [µM] | Kd [2] [µM] | GI50 (RS4-11) [µM] | Activity [3] | GI50 at 72 h [4] [µM] | Activity [5] | Activity [6] [RU] |
| --- | --- | --- | --- | --- | --- | --- | --- | --- | --- |
| CCOC(=O)C(C)N1C(=O)S/C(=C\c2ccc(O)c(Cl)c2)C1=O (racemic) | 49.4 | 26.5 | – | – | 38.1 | – | – | inactive | – |
| CC(C(=O)N1CCC2(CC1)OCCO2)N1C(=O)S/C(=C\c2ccc(O)c(O)c2)C1=O (racemic) | 44.1 | 31.4 | – | – | 13.4 | – | – | – | < 5 |
| CC(C(=O)N1CCCCC1)N1C(=O)S/C(=C\c2ccc(O)c(O)c2)C1=O (racemic) | 29.4 | 13.9 | – | 150 | 8.6 | – | – | – | > 5 |
| CN(C)C(=O)CN1C(=O)S/C(=C\c2ccc(O)c(O)c2)C1=O | 48.3 | 36.4 | – | – | 25.6 | – | – | inactive | – |
| CCOC(=O)C(C)N1C(=O)S/C(=C\c2ccc3cn[nH]c3c2)C1=O (racemic) | 57.5 | 26.3 | – | – | 17.8 | – | – | – | < 5 |
| CCOC(=O)C(C)N1C(=O)N/C(=C\c2ccc(O)c(O)c2)C1=O (racemic) | 54.1 | 16.9 | – | – | 11.9 | – | – | inactive | – |
| CC(C(=O)N1CCOCC1)N1C(=O)S/C(=C\c2ccc(N3CCOCC3)cc2)C1=O (racemic) | > 100 | > 100 | – | – | > 100 | – | – | – | < 5 |
| CCOC(=O)CN1C(=O)S/C(=C\c2ccc3c(c2)OCCO3)C1=O | > 100 | > 100 | – | – | > 100 | – | – | inactive | – |
| CCOC(=O)C(C)N1C(=O)S/C(=C\c2ccc(NS(C)(=O)=O)cc2)C1=O (racemic) | > 100 | 17.6 | – | – | 50.3 | – | – | – | – |
| CCOC(=O)C(c1ccccc1)N1C(=O)S/C(=C\c2ccc(O)c(O)c2)C1=O (racemic) | 33.3 | 17.6 | – | 366 | 9.53 | – | – | – | > 5 |
| CCOC(=O)CN1C(=O)S/C(=C(/C)c2ccc(O)c(O)c2)C1=O | 44.2 | 6.4 | – | – | 7.25 | – | – | inactive | – |
| CCOC(=O)C(C1CC1)N1C(=O)S/C(=C\c2ccc(O)c(O)c2)C1=O (racemic) | 28.1 | 15.5 | – | 204 | 6.83 | – | – | – | > 5 |
| CC(C(=O)N1CCOCC1)N1C(=O)S/C(=C\c2ccc(N3CCCC3)cc2)C1=O (racemic) | 69 | 7.4 | – | – | 5.2 | – | – | – | < 5 |
| CCOC(=O)C(C)N1C(=O)S/C(=C\c2cc(Cl)c(O)c(Cl)c2)C1=O (racemic) | 72.5 | 45.6 | – | – | 47.2 | – | – | – | < 5 |
| CC(C(=O)N1CC2(COC2)C1)N1C(=O)S/C(=C\c2ccc(O)c(O)c2)C1=O (racemic) | > 100 | > 100 | – | – | > 100 | – | – | inactive | – |
| CCOC(=O)C(C)N1C(=O)S/C(=C\c2ccc(O)nc2)C1=O (racemic) | > 100 | > 100 | – | – | > 100 | – | – | inactive | – |
| O=C(O)CN1C(=O)S/C(=C\c2ccc(O)c(O)c2)C1=O | > 100 | > 100 | – | – | > 100 | – | – | inactive | – |
| O=C(CN1C(=O)S/C(=C\c2cc(Cl)c(O)c(Cl)c2)C1=O)N1CCOCC1 | > 100 | > 100 | – | – | > 100 | – | – | inactive | – |
| CCOC(=O)C(C)N1C(=O)S/C(=C\c2ccc3[nH]cnc3c2)C1=O (racemic) | > 100 | 42.5 | – | 198 | > 100 | – | – | – | > 5 |
| CCOC(=O)C(C)N1C(=O)S/C(=C\c2cc(F)c(O)c(F)c2)C1=O (racemic) | > 100 | > 100 | – | – | > 100 | – | – | inactive | – |
| CCOC(=O)CN1C(=O)S/C(=C\c2ccc(OC)nc2)C1=O | > 100 | 41.1 | – | – | > 100 | – | – | inactive | – |
| CCOC(=O)C(C)N1C(=O)S/C(=C\c2ccc(Cl)c(O)c2)C1=O (racemic) | > 100 | 5.26 | – | – | 60.6 | – | – | – | < 5 |
